Measurements collected from several papers.
Compare with care: the assays were run in different laboratories.
Target: Cyclin-dependent kinase 8 (CDK8, Homo sapiens, UniProt P49336)

N[C@H]1CCN(c2nccc(-c3cnn4ncccc34)n2)C1  remaining binding (binding; 1 µM): 100%
c1cncc(-c2cccc(Nc3nccc(NC4CCCCC4)n3)c2)c1  remaining binding (binding; competition with immobilised ligand; 10 µM): 66%
Nc1ncc2c(n1)-c1c([nH]c3ccc(C#CC4CC4)cc13)CCCC2  remaining binding (binding; competition with immobilised ligand; 1 µM): 100%
O=C(NCCCN1CCOCC1)c1ccc(Nc2ncc(Cl)c(-c3ccc(Cl)s3)n2)cc1  remaining binding (binding; competition with immobilised ligand; 1 µM): 100%
CN(C)c1ncnc(-c2ccc3nc(Nc4cc(CN5CCN(C(=O)CC(F)(F)F)CC5)ccn4)[nH]c3c2)c1Cl  remaining binding (cell-free assay; competition with immobilised ligand; 1 µM): 90%
FC(F)(F)Oc1cccc(-c2cnc3ccc(-c4ccncc4)nn23)c1  remaining binding (cell-free assay; competition with immobilised ligand; 5 µM): 12%
CN(C)c1nccc(-c2cnn3ncccc23)n1  remaining binding (binding; 1 µM): 100%
O=C1NC(c2ccccn2)Sc2ccccc21 (centres unmarked)  remaining binding (cell-free assay; competition with immobilised ligand; 1 µM): 78%
CNC(=O)[C@@H]1CC[C@@H](n2c(-c3ccc4cnccc4c3)nc3ccc(C(=O)NCc4cccc(C(N)=O)c4)cc32)C1  remaining binding (binding; competition with immobilised ligand; 1 µM): 100%
O=C(NS(=O)(=O)c1ccc(NCC2CCOCC2)c([N+](=O)[O-])c1)c1ccc(N2CCN(Cc3ccc(C(F)(F)F)cc3-c3ccc(Cl)cc3)CC2)cc1Oc1cnc2[nH]ccc2c1  remaining binding (cell-free assay; competition with immobilised ligand; 1 µM): 100%
CN(c1nccc(-c2cnn3ncccc23)n1)C1CC1  remaining binding (binding; 1 µM): 100%
O=C(NCCCN1CCOCC1)c1ccc(Nc2nccc(-c3cc4ccccc4s3)n2)cc1  remaining binding (binding; competition with immobilised ligand; 1 µM): 79%
c1cnn2ncc(-c3ccnc(N4CCC45COC5)n3)c2c1  remaining binding (binding; 1 µM): 100%
O=C(Nc1c[nH]nc1C(=O)NC1CCNCC1)c1cc(F)cc(F)c1  remaining binding (binding; competition with immobilised ligand; 1 µM): 97%
CC1=C(C#N)C(c2ccc3c(c2)c(NC(=O)c2ccccc2C)nn3C)C(C#N)=C(C)N1  remaining binding (cell-free assay; competition with immobilised ligand; 1 µM): 97%
CN(C)c1ncc(F)c(-c2cnn3ncccc23)n1  remaining binding (binding; 1 µM): 87%
COc1ccc2c(O[C@@H]3C[C@H]4C(=O)N[C@]5(C(=O)O)CC5/C=C\CCCCC[C@H](NC(=O)OC5CCCC5)C(=O)N4C3)cc(-c3csc(NC(=O)C(C)C)n3)nc2c1C (some centres unmarked)  remaining binding (cell-free assay; competition with immobilised ligand; 1 µM): 68%
Cc1cnc(Nc2ccc(C(=O)N3CCC(N4CCCC4)CC3)cc2)nc1-c1cc2ccccc2s1  remaining binding (binding; competition with immobilised ligand; 1 µM): 89%
N#CC1(c2ccccn2)CCN(Cc2cc(C(=O)N3CCCC3)c(=O)n3ccccc23)CC1  remaining binding (cell-free assay; competition with immobilised ligand; 1 µM): 100%
C[C@@H]1CCN(c2nccc(-c3cnn4ncccc34)n2)C1  remaining binding (binding; 1 µM): 51%
